SKN-1 block – C. elegans SKN-1 inhibition | C. elegans VP596 Pgst-4::GFP/RFP ratio, acrylamide-induced, 24 h | AID 624304 | inhibition, % at 21.8 µM | 360,000 tested, 0.49% active;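 active = interference check ratio from 0.5 to 1.5 plus GFP to RFP signal ratio inhibition reaching or exceeding a fixed threshold, cut at about 30% in these data, passing the limit was not always enough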
KLK7 zymogen act – activates the human kallikrein-7 zymogen; P49862; purified proKLK7, EDANS-DABCYL substrate fluorescence; 100% is mature enzyme control, 0% vehicle; activation, % at 7 µM; 370,000 tested, 0.9% active; AID 652039;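 active = activation above the mean of all tested compounds plus 3 SD, computed per campaign excluding outliers beyond control limits, cut at about 13% in these data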
MT1-MMP act inh – inhibitors of human MT1-MMP activation. P50281. AID 651647. HT1080 RFP-PRO-GFP cells, GFP/RFP ratio fluorescence, overnight; percent of plate control window, DMSO zero. 360,000 tested, 0.061% active. GFP/RFP ratio change, % at 20 µM;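 active = GFP/RFP ratio change of at least 30% with cell ATP level not reduced by more than half and red fluorescence within 50% of control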
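Assay system: HT1080 RFP-PRO-GFP cells | Dosing: 20 µM single dose, 1% DMSO | Incubation: Cells overnight before dosing, compound overnight, 37 °C, 5% CO2 | Evaluation: GFP/RFP fluorescence ratio | Control set: DMSO-only wells and HT1080 RFP-L50D-GFP cell wells as references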
Neddyl block – cullin neddylation inhibition. P61081+Q13564. TR-FRET cullin neddylation, biochemical. calls only at 25 µM. 360,000 tested, 0.58% active. AID 651699; in the data active = inhibition above about 36%
Target sequence (P61081 whole entry, looked up): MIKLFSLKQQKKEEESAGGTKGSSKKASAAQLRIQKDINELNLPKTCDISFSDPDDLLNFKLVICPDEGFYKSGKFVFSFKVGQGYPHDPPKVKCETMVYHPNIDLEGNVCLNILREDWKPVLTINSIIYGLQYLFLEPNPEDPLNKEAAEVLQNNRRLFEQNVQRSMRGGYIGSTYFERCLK
Target sequence (Q13564 whole entry, looked up): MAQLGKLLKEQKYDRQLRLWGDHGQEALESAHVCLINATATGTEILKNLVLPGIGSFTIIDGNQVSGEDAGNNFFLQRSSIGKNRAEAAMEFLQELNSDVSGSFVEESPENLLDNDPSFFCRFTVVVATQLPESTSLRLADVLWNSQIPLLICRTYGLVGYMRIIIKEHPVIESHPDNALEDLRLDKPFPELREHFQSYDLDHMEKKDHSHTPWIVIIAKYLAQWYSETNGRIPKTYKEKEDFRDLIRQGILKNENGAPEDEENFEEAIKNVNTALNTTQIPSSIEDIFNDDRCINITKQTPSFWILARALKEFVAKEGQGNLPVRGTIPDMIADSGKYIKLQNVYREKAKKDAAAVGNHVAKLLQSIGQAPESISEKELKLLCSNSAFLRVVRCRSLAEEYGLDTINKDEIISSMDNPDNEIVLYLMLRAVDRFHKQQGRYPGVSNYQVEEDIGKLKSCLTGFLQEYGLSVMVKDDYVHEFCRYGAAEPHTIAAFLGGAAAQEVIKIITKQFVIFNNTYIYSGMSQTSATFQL
Tn7 DDE FP – DD(E)-Tn7 binding inhibition, primary FP screen; FP displacement of FITC-Tn7 peptide from fibrin DD(E); 0% = median of compound wells per plate; inhibition, % at 8.3 µM; 370,000 tested, 0.13% active; AID 720508;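 active = inhibition above the mean of compounds falling within the control limits plus 3 SD of them, cut at about 14% in these data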;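 note: 0% = plate median of compound wells and 100% = 10 µM Aha-Tn7 peptide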
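Assay system: human fibrin DD(E). Input: DD(E) 2 µM final. Medium: Tris buffer with calcium and detergent, pH 7.8. Compound dosing: single point at 8.3 µM. Timing: 10 min plus 3 h, room temperature. Technique: fluorescence polarization of the labelled Tn7 tracer. Read-out: percent inhibition. Replicates: singlicate testing.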
DDE Tn6 FP inh – disrupts Tn6 cyclic peptide binding to fibrin D-Dimer-E complex; P02675; Fibrin DD(E) TRITC-Tn6 fluorescence polarization displacement; inhibition, % at 8.3 µM; 370,000 tested, 0.21% active; AID 720509;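 active = inhibition above a per-campaign cutoff: mean of compounds within control limits plus 3 SD, cut at about 15% in these data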;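 note: 0% = median of all compound wells on the plate and 100% = blocking peptide control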
Neddyl inh conf – confirmation of human cullin neddylation inhibitors. shares compounds with Neddyl block. TR-FRET cullin neddylation biochemical assay. calls only at 25 µM. 1,800 tested, 13% active. AID 652217; in the data active = inhibition above about 40%;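 note: neddylation substrate is the cullin 1 ring ligase complex with SKP2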
proKLK7 act conf – proKLK7 activation, confirmation; shares compounds with KLK7 zymogen act; purified proKLK7, EDANS-DABCYL substrate fluorescence; scaled: vehicle 0, mature enzyme 100; activation, % at 7 µM; 3,200 tested, 68% active; AID 686949;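 active = activation, as change over the incubation, above the mean of all tested compounds plus 3 SD, cut at about 13% in these data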
EDANS interfere – counter-screen for kallikrein-7 activators: EDANS-DABCYL optical interference. shares compounds with KLK7 zymogen act. EDANS-DABCYL substrate fluorescence interference, no enzyme, 4 h; solvent 0%, active enzyme control 100%. activation, % at 7 µM. 3,200 tested, 80% active. AID 686952;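 active = activation above the all-compound mean plus 3 SD, ignoring values outside control-based bounds, cut at about 4.8% in these data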;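 note: value is the 4 h activation minus the activation read at time zero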
The depositor's hits bear a star; i = inactive; nt = no result shown; + = active, no number. This is a sample that favours compounds with a hit; in the whole collection about 2.2% have one here.

SMILES	SKN-1 block	KLK7 zymogen act	MT1-MMP act inh	Neddyl block	Tn7 DDE FP	DDE Tn6 FP inh	Neddyl inh conf	others
O=C(c1ccc(C(F)(F)F)cc1)C1CCCN(C2CCSCC2)C1 (configuration not stated)	4	0	-1	i	-1	3	nt
COCCn1cc(C(=O)N2CCC3(CC2)OCCO3)c2c3ccccc3n(C)c2c1=O	-14	2	4	+	-3	5	i
Clc1ccc(NC2=NCCCS2)cc1Cl	15	0	0	i	3	6	nt
COc1ccc2c(CN3CC=C(c4ccccc4)CC3)cc(=O)oc2c1	-1	-7	-3	+	-1	-1	i
CN1C(=O)N(C)C(=O)C2(Sc3ccccc3C2=O)C1=O	5	13*	1	i	-9	-6	nt	proKLK7 act conf=247*;EDANS interfere=233*
C=CCNC(=O)c1c(N)n(Cc2ccco2)c2nc3ccccc3nc12	10	5	-123	nt	-5	6	nt
COc1ccc(CN2CCN(C(=O)Cc3ccccc3)CC2)cc1Br	3	-1	2	i	-7	13	nt
NP(=O)(Oc1ccccc1)c1ccccc1 (configuration not stated)	-2	0	0	i	2	3	nt
Cc1cccc(N2C(=O)NC(=O)/C(=C/c3cc4c(cc3[N+](=O)[O-])OCO4)C2=O)c1	-18	16*	-3	+	-1	-4	nt	proKLK7 act conf=76*;EDANS interfere=76*
Cc1ccsc1C(=O)C1CCCN(Cc2sc(N(C)C)nc2Cl)C1 (configuration not stated)	1	0	1	i	-3	4	nt
Cn1c2ccccc2c2c(C(=O)N3CCC4(CC3)OCCO4)cn(C3CCCC3)c(=O)c21	-21	0	5	i	6	1	nt
Cc1nc2ccccc2c(=O)n1-c1cc([N+](=O)[O-])cc([N+](=O)[O-])c1	0	0	5	i	-2	-7	nt
CN(C(=O)CN1CC=C(c2ccccc2)CC1)c1c(N)n(Cc2ccccc2)c(=O)[nH]c1=O	-2	0	1	i	4	3	nt
COc1ccc(N2C(=O)NC(=O)/C(=C\c3ccccc3[N+](=O)[O-])C2=O)cc1	-5	-1	2	i	7	7	nt
CC(N)Cc1c[nH]c2c1ccc1ccccc12 (configuration not stated)	21	1	2	i	-6	4	nt
CN1CCN(Cc2nnc3n2-c2ccc(Cl)cc2C(c2ccccc2)=NC3)CC1	9	1	-2	i	-4	1	nt
O=C(c1ccc2c3c(cccc13)CC2)C1CCCN(CC2CC2)C1 (configuration not stated)	0	43*	-2	nt	3	1	nt	proKLK7 act conf=-13;EDANS interfere=-4
C=CCOC(=O)c1ccccc1N	2	-7	0	+	6	2	i
O=C1NC(c2cccnc2)Nc2sc3c(c21)CCCC3 (configuration not stated)	13	2	1	+	1	-3	i
O=C(Nc1cccc2ccccc12)c1nn(C23CC4CC(CC(C4)C2)C3)cc1Br	4	0	-9	i	9	5	nt
COC(=O)C1C(OC(=O)c2ccccc2)CC2CCC1N2C (configuration not stated)	-1	0	-2	i	5	-3	nt
CC(C)NC(C)C(=O)c1ccc2ccccc2c1 (configuration not stated)	0	27*	3	nt	-2	0	nt	proKLK7 act conf=4;EDANS interfere=8.3*
O=C1c2ccccc2-c2cc3ccccc3cc21	30	1	0	i	-2	-7	nt
O=C1NC(=O)N(Cc2ccccc2Cl)C(=O)/C1=C/N1CCOCC1	-6	0	-26	i	5	2	nt
Nc1ccccc1C(=O)OCCOc1ccccc1	10	-2	-1	nt	-4	-5	nt
SMILES	SKN-1 block	KLK7 zymogen act	MT1-MMP act inh	Neddyl block	Tn7 DDE FP	DDE Tn6 FP inh	Neddyl inh conf	others
CCOc1ccc(N=Cc2c(O)n(CCc3ccc(OC)c(OC)c3)c(=O)[nH]c2=O)cc1	-2	-1	-5	+	7	4	i
CC1(C)Cc2c(sc3c2C(=O)NC(c2cccnc2)N3)CO1 (configuration not stated)	17	0	-4	+	2	-5	i
C=CCOC(=O)COc1cc(C)cc2oc(=O)c3c(c12)CCC3	12	41*	1	i	6	-2	nt	proKLK7 act conf=44*;EDANS interfere=44*
O=c1ccc2cc(O[C@@H]3O[C@@H](CO)[C@H](O)[C@@H](O)[C@@H]3O)c(O)cc2o1	8	65*	11	nt	5	-4	nt	proKLK7 act conf=77*;EDANS interfere=84*
CCC(C)n1c(O)c(/C=N/NC(=O)c2ccncc2)c(=O)[nH]c1=S (configuration not stated)	-7	-1	23	+	-2	0	i
Cc1ccc(CN2C(=O)NC(=O)C3(Cc4c(nc5ccccn5c4=O)N4CCCCCC43)C2=O)cc1 (configuration not stated)	27	0	3	+	-8	-4	i
CC12CN3CC(C)(CN(C1)C3c1cccnc1)C2=O (configuration not stated)	17	1	-1	i	6	-2	nt
NC(Cc1ccc(O)cc1)C(=O)NN=Cc1ccc(N(CCCl)CCCl)cc1 (configuration not stated)	6	1	-4	+	3	2	i
Oc1cc(Cl)c(Cl)c(Cl)c1Cl	3	0	-1	i	-5	5	nt
COCCCn1c(N)c(C(=O)OC(C)COC)c2nc3ccccc3nc21 (configuration not stated)	17	52*	-3	nt	4	0	nt	proKLK7 act conf=75*;EDANS interfere=71*
CCCCC(=O)N/N=C/c1c(O)n(-c2cccc3ccccc23)c(=O)[nH]c1=O	-2	0	-2	+	2	-2	i
CCOc1ccc2[nH]c(=O)c(CN(CCO)C3(c4nnnn4C4CCCCC4)CCCCC3)cc2c1	-18	0	0	+	2	1	i
O=C(c1ccc2c3c(cccc13)CC2)C1CCCN(Cc2ncc[nH]2)C1 (configuration not stated)	2	4	-1	+	-4	-5	i
CC(CCN1CC1)=NNC(=O)Nc1cccc2ccccc12	13	-7	8	+	1	-1	i

Screening results as filed in PubChem BioAssay.
